Bioassay records as filed in PubChem.
HSF1 activator: increases HSF-1 driven luciferase reporter signal | NIH3T3-HGL HSF-1 luciferase reporter, MG132, 8 h; 100% = twice DMSO control signal | activation, % at 9 µM | 1.7% of 300,000 active;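 active = mean replicate activation of at least 50% with a set share of replicates each reaching 50%; inconclusive = only one of those two conditions met; inactive = mean below 50% and too few replicates reaching it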;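 note: 0% = median of the neutral control wells and 100% = twice that signal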
SR-BI DiI inh: inhibitors of mouse SR-BI mediated HDL lipid uptake | ldlA[mSR-BI] CHO cells, DiI-HDL uptake fluorescence, 3 h | inhibition, % at 12.5 µM | 0.96% of 320,000 active | AID 488896 | Q61009;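 active = mean replicate inhibition of at least 70% and a set share of replicates each scoring 70 or more; inconclusive = meets just one of the two criteria; inactive = fails both criteria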;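 note: 0% = median of neutral control wells and 100% = median of positive control wells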
Target sequence (Q61009 whole entry, looked up): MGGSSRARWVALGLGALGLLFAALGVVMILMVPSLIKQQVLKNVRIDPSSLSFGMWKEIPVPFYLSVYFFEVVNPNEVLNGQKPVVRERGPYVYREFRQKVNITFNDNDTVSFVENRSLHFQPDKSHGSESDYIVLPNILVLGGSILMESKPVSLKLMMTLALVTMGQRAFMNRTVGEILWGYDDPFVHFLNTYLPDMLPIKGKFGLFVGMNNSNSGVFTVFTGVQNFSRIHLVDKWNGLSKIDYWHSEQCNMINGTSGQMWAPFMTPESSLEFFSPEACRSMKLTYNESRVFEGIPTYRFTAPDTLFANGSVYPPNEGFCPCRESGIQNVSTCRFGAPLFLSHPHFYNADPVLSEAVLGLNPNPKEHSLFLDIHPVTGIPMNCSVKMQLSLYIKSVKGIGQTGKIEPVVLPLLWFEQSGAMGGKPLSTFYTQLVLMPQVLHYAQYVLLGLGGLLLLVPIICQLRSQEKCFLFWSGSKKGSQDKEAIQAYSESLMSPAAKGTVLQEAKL
Wnt act: Wnt/beta-catenin pathway activation; 1.2% of 300,000 active; Wnt/beta-catenin reporter cell assay, activator, plate reader; activation, % at 9.35 µM; in the data active = activation above about 30%, passing the limit was not always enough; inconclusive = no clear call, values can overlap the other calls;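 note: 0% = neutral control wells and 100% = positive control wells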
MITF TRPM1 HTS: increases MITF-driven TRPM1 promoter luciferase signal | SK-MEL-5 TRPM1-promoter luciferase, 24 h; % of positive control, neutral wells = 0 | activation, % at 12.5 µM | 0.75% of 300,000 active | AID 588334;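 active = mean activation of at least 80% with every replicate also reaching 80%; inconclusive = mean reaches 80% but some replicate falls short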;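 note: 0% = neutral control wells and 100% = parthenolide positive control wells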
SR-BI uptake up: activators of SR-BI mediated HDL lipid uptake; CHO ldlA[mSR-BI] cells, DiI-HDL uptake fluorescence, 3 h; 100 = double the neutral-control signal; activation, % at 12.5 µM; 0.096% of 320,000 active;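 active = mean replicate activation of at least 60% and every replicate at or above 60%; inconclusive = mean or all-replicate condition met, but not both; inactive = mean below 60% and not all replicates reaching 60%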;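 note: 0% = median plate neutral-control signal and 100% = twice that signal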
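Test system: SR-BI-overexpressing, LDLR-lacking CHO cells; Medium: Ham's F12 with 0.5% BSA, HEPES 25 mM, pH 7.4; Schedule: 3 h, 37 °C; Technique: bottom-read fluorescence, 550/595 nm.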
* hit, by the source's call; u = inconclusive; x = not tested or not shown. In the library only some 3.6% were active in any assay of this set; here they are far more common.

SMILES | HSF1 activator | SR-BI DiI inh | Wnt act | MITF TRPM1 HTS | SR-BI uptake up
CCC1CSC(Nc2ccc(C(=O)/C=C/c3cccc(C)c3)cc2)=N1 (stereo not given) | 75* | 7 | 2 | 17 | -7
Nc1cc(=O)[nH]c(=O)n1CCc1ccccc1 | 1 | 12 | 1 | -10 | -12
O=C(Nc1nc(-c2ccc3c(c2)OCO3)cs1)C1CC1 | 44 | 4 | -1 | 93* | -4
C/C(=N\NC(=O)c1csc(C)c1C)c1ccc(C)s1 | -14 | -5 | -2 | 41 | 5
COc1ccccc1C(=O)Nc1ccc(Oc2nnc(-c3ccc(C)cc3)c3ccccc23)cc1 | 35 | 84* | x | 2 | -84
Cc1ccccc1Oc1cccc(C(=O)/C(C#N)=C/N(C)C)c1 | 17 | 8 | -5 | 12 | -8
Cc1ccc(CNc2ccc([N+](=O)[O-])cc2C(N)=O)cc1 | x | -15 | 20 | 106* | 15
COc1cccc(CNC(C)(C)CO)c1OCc1ccc(Cl)cc1 | -8 | -11 | 0 | 8 | 11
CC1(C(=O)Nc2ccc3c(c2)OCCO3)CN(S(C)(=O)=O)CC(=O)N1CCc1c[nH]c2ccccc12 (stereo not given) | x | x | -2 | x | x
Cc1ccc(C(NC(=O)NCCCN2CCOCC2)=C(Cl)Cl)cc1F | 69* | -35 | -9 | -11 | 35
CCOC(=O)C(=O)Nc1nccs1 | 4 | -9 | -3 | -23 | 9
CCN(CC)C(=O)C1=C(C)N(Cc2ccc(C(C)(C)C)cc2)C(=O)C(CC(=O)NCCCCc2ccccc2)C1 (stereo not given) | x | x | -2 | x | x
N#CC(C#N)=CC1=C2OC(c3ccccc3)=CC(c3ccccc3)=C2CCC1 | -16 | 116* | x | -22 | -116
N/C(=N\OC(=O)c1ccc(Cl)cc1)c1ccn[nH]1 | 14 | -12 | 49* | u | 12
C=CCCC(=O)N1C[C@H]2CCN(C)[C@H]2C[C@H]1c1ccc(Br)cc1 | x | x | 0 | x | x
CCOc1cc(OCC)cc(C(=O)NCCN2CCC(n3c(=O)[nH]c4ccccc43)CC2)c1 | x | x | -2 | x | x
O=C(/C=C(\Nc1ccc(Cl)c(Cl)c1)c1ccccc1)c1ccccc1 | x | x | 11 | x | x
COc1ccc(NC(=O)CN2C(=O)C3CC=CCC3C2=O)cc1Cl (stereo not given) | x | x | 0 | x | x
Cc1cn([C@H]2C[C@H](O)[C@@H](CNC(=O)[C@@H]3CCCN3Cc3ccccc3)O2)c(=O)[nH]c1=O | x | x | -2 | x | x
CCOc1ccc(NC(=S)NC(=O)c2ccco2)cc1 | 52* | 23 | 12 | 89* | -23
O=C(NCc1ccccc1)[C@H]1CCCN1C(=O)[C@H]1CCCN1C(=O)c1ccccc1C(F)(F)F | x | x | -6 | x | x
Cc1cc(C)c2c(=O)n3c(nc2c1)C(C)NC(=O)c1cccnc1-3 (stereo not given) | x | x | -2 | x | x
O=S(=O)(Nc1nc2ccccc2nc1Nc1cccc(S(=O)(=O)N2CCCCC2)c1)c1ccccc1 | 101* | 9 | -4 | -16 | -9
CC(C)Oc1ccc(N2C(=O)c3ccccc3C2=O)cc1 | 58* | 27 | x | 2 | -27
COc1ccc(NC(=O)C2=Cc3cccc(OC)c3OC2)cc1 | x | 32 | 44* | 52 | -32
SMILES | HSF1 activator | SR-BI DiI inh | Wnt act | MITF TRPM1 HTS | SR-BI uptake up
CC(C)(C)c1ccc(SCCc2ccccn2)cc1 | u | 5 | 61* | 102* | -5
COc1ccccc1CN1CCN(C(=O)c2cccc3ccccc23)CC1 | -6 | x | 0 | x | x
COc1ccc(C(C)(O)c2nc(-c3cccc(NC(C)=O)c3)cs2)cc1 (stereo not given) | x | x | -1 | x | x
COc1cccc(-c2nc3sc4c(c3c(=O)[nH]2)CCCCC4)c1 | 53* | 9 | x | 114* | -9
CCCC(=O)Nc1ccc(C#Cc2ccccc2)cc1 | 61* | 26 | 38* | 96* | -26
CSCCC(c1nc2ccccc2[nH]1)n1c(-c2ccc3ncccc3c2)nc2ccccc21 (stereo not given) | x | x | 16 | x | x
CCOc1ccc(C2=Nc3ccc(Br)cc3C(c3ccc(N4CCOCC4)cc3)=NN2)cc1 | 58* | 28 | 6 | 68 | -28
CCCCNC(=O)c1ccc2c(c1)N(CC)C(=O)CS2 | 0 | 10 | x | 1 | -10
CCSc1nnc([C@H](Cc2c[nH]c3ccccc23)NC(=O)OC(C)(C)C)o1 | 59* | -2 | -4 | x | 2
O=C(COn1nnc2ccccc21)NCC1CCCCC1 | 25 | -36 | 36* | x | 36
Cc1ccc(C(=O)NCC(=O)NCCSc2ccc(Br)cc2)cc1 | 3 | 0 | 4 | 2 | 0
CCOC(=O)c1c(C)[nH]c(C(=O)N/N=C\c2ccccc2O)c1C | 0 | 85* | 0 | -17 | -85
CCOC(=O)c1ccc(NC(=O)N(CC)CC)cc1 | -10 | -5 | 49* | 39 | 5
Clc1ccc(CO/N=C/c2c(-c3ccccc3)nc3n2CCS3)c(Cl)c1 | 74* | 37 | x | x | -37
Cc1noc(C)c1-c1ccc(C(=O)NCc2cccnc2)c2occc12 | x | x | 1 | x | x
COc1cc(/C=C/C(=O)Nc2cccc(S(=O)(=O)N3CCOCC3)c2)ccc1OCC#N | x | 78* | -1 | 8 | -78
Nc1ccc(NC(=O)c2ccco2)c(Cl)c1 | 56* | -13 | 22 | -2 | 13
Cc1cc(C)nc(NC(=O)Nc2ccc3c(c2)OCO3)c1 | 65* | -11 | -6 | 47 | 11
COc1cc2c(cc1CNC[C@H]1O[C@@H](n3cnc4c(N)ncnc43)[C@H](O)[C@@H]1O)OCO2 | x | -17 | x | 3 | 17
O=C(O)CC1=C(Nc2ccccc2)C(=O)N(c2ccccc2)C1c1ccc(Br)cc1 (stereo not given) | 57* | 6 | 36* | 16 | -6
Cc1cccc(Nc2nc(N)c([N+](=O)[O-])c(NCc3ccccc3)n2)c1 | 20 | 13 | -5 | x | -13
COc1ccc(C(=O)COC(=O)c2cccs2)cc1 | x | 1 | 54* | 63 | -1
N/C(=N\OC(=O)COc1ccc2ccccc2c1Br)c1cccnc1 | 41 | x | 3 | x | x
CC(C)c1ccc(NC(=O)COc2ccc(F)cc2C(=O)c2cnn(-c3ccccc3)c2)cc1 | 60* | 10 | x | 39 | -10
Cc1ccc(NC(=O)CNC(=O)CN2C(=O)c3ccccc3C2=O)cc1 | x | x | -2 | x | x
SMILES | HSF1 activator | SR-BI DiI inh | Wnt act | MITF TRPM1 HTS | SR-BI uptake up
CCOC1=C2CN(S(=O)(=O)c3ccc(C)cc3)[C@H](c3ccccc3)C[C@@H]2N(S(=O)(=O)c2ccc(Br)cc2)[C@H](c2ccccc2)C1 | x | x | -2 | x | x
Cc1ccc(S(=O)(=O)N(C)[C@H]2C[C@H]3c4[nH]c5c(-c6ccccc6)cccc5c4CCN3C(=O)[C@H]2[C@H](C)O)cc1 | x | x | -3 | x | x
Cc1ccc(/C=N/NC(=O)c2ccco2)s1 | 26 | 22 | 45* | 44 | -22
COc1ccc(NC(=O)Nc2ccc(F)cc2F)cc1 | 42 | 2 | x | 92* | -2
Cn1c(CCN2CCCCC2)nc2cc(NC(=O)COc3ccccc3)ccc21 | 58* | -19 | -3 | 7 | 19
O=C1CCC/C(=N\NC(=O)c2ccc(COc3ccccc3-c3ccccc3)cc2)C1 | 72* | 29 | 0 | 6 | -29
